Experimental data collected from several papers.
Protocols differ between the studies behind these lines.
Target: Acetylcholinesterase (ACHE, Homo sapiens, UniProt P22303)
Observed: enzyme activity
Mode: inhibitor

O=c1cc(CSc2ccc(N=Cc3ccc(O)cc3)cc2)occ1O
IC50 (Ellman): 5.06 µM

CC(C)c1cc2c(c(O)c1O)[C@@]13CCCC(C)(C)[C@@H]1[C@@H](O)[C@@H]2OC3=O
IC50: 0.00098 µM

COc1cc(-c2nc3ccccc3s2)cc2c1OCC(=O)N2CC(=O)N[C@@H](CC(C)C)C(=O)O
IC50 (Ellman): > 265 µM

O=c1cc(CSc2ccc(N=Cc3cccc(Cl)c3)cc2)occ1O
IC50 (Ellman): 13.2 µM

COc1cc(-c2nc3ccccc3s2)cc(NC(C)=O)c1OCC(=O)N[C@H](C(=O)O)C(C)C
IC50 (Ellman): > 271 µM

CCOc1ccc(NC(=O)CSc2nnc(COc3ccc4ccccc4c3)n2-c2ccccc2)cc1
IC50 (Ellman): 0.815 µM

O=c1cc(CSc2ccc(N=Cc3cccc(F)c3)cc2)occ1O
IC50 (Ellman): 26.3 µM

Cc1ccc(NC(=O)CSc2nnc(COc3ccc4ccccc4c3)n2-c2ccccc2)cc1C
IC50 (Ellman): 0.778 µM

COc1cc(-c2nc3ccccc3s2)cc(NC(C)=O)c1OCC(=O)N[C@@H](C)C(=O)O
IC50 (Ellman): > 289 µM

CC(C)c1cc2c(c(O)c1O)[C@@]13CCCC(C)(C)[C@@H]1C[C@@H]2OC3=O
IC50: 0.00081 µM

CCc1cccc(C)c1NC(=O)CSc1nnc(COc2ccc3ccccc3c2)n1-c1ccccc1
IC50 (Ellman): 1.42 µM

CC[C@@H](C)[C@H](NC(=O)CN1C(=O)COc2c(OC)cc(-c3nc4ccccc4s3)cc21)C(=O)O
IC50 (Ellman): > 265 µM

O=c1cc(CSc2ccc(N=Cc3cccc(Br)c3)cc2)occ1O
IC50 (Ellman): 5.58 µM

COc1cc(-c2nc3ccccc3s2)cc2c1OCC(=O)N2CC(=O)N[C@@H](Cc1ccccc1)C(=O)O
IC50 (Ellman): > 247 µM

O=C(CSc1nnc(COc2ccc3ccccc3c2)n1-c1ccccc1)Nc1ccccc1
IC50 (Ellman): 1.87 µM

O=c1cc(CSc2ccc(N=Cc3ccccc3F)cc2)occ1O
IC50 (Ellman): 4.1 µM
